From PubChem BioAssay come the findings set out here.

Molecules are shown by their SMILES. Active and inactive are the calls of the source.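 How the source made its calls, unless noted: active means fluorescence slope higher than the sample average by over 3 SD (cut at about -0.22 in these data, passing the limit was not always enough); inactive means the rest.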

Assay [1] can be described thus: inhibitors of TNFa-induced NFkB p65 translocation, primary screen, imaging, HUVEC, MLSMR starter and 10KST1 sets (AID 438;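 active means inhibition above 20% together with a positive visual image hit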;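 further: compound added about 3h40 before a 20 min TNFalpha stimulation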;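 on inhibition: signal is the nuclear over cytoplasmic p65 intensity ratio per well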). Conditions: HUVEC TNFa-induced p65 nuclear translocation; cell count: measured here: nuclei count (cytotoxicity indicator), at 2.08 µM; inhibition: at 2 µM, stronger effect = higher value, 0% TNFa-plus-vehicle, 100% no-TNFa wells.
The nature of assay [2]: endothelial E-selectin expression blockers – imaging, HUVEC, immunofluorescence, MLSMR starter and 10KST1 sets, primary screen (AID 487;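 active means visually confirmed hit in the image check and inhibition above 20%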;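 on inhibition: signal is fraction of cell area covered by stained E-selectin grains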;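 on nuclei count: 100% = median nuclei count of all wells on the same plate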). The conditions noted are these: HUVEC TNFalpha-induced E-selectin immunofluorescence imaging, at 2 µM; inhibition: stronger effect = higher value; nuclei count: measured here: cell number, toxicity.
Assay [3] is described as follows: Primary imaging screen for DUSP6 inhibitors that restore phospho-Erk in transfected HeLa cells, chemical complementation (AID 609;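 active means compounds giving at least 50% inhibition in the cell-based MKP-3 phosphatase rescue imaging test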;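 on inhibition: phospho-Erk level distribution per well compared with pooled transfected vehicle control wells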). The conditions noted are these: HeLa MKP-3 transfected, phospho-Erk imaging KS statistic, at 10 µM, cells stimulated with TPA for 15 min.
In assay [4] the target is Dual specificity protein phosphatase 6 (Homo sapiens) (UniProt Q16828). The description is as above. The conditions noted are these: HeLa MKP-3 transfected, phospho-Erk imaging KS statistic; at 10 µM; stronger effect = higher value; cells stimulated with TPA for 15 min.
Assay [5] addresses Voltage-gated potassium channel subunit beta-2 (Rattus norvegicus) (UniProt P62483). The assay is described as follows: inhibitors of rat Kvbeta2 reductase activity – biochemical, NADPH fluorescence, primary screen (AID 622).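 Further: slope of raw intensity against log time taken from 70 to 1610 s.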 The conditions noted are these: recombinant KvBeta, 4-cyanobenzaldehyde reduction, at 10 µM, stronger effect = higher value.
Assay [6] has the same target. The assay can be described thus: enhancers of rat Kvbeta2 NADPH turnover – biochemical, NADPH fluorescence, primary screen (AID 623;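 active means NADPH fluorescence slope more negative than the mean of all samples by about 3 SD, 99.7% confidence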;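 further: fluorescence intensity change per second fitted from 20 to 320 s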). The conditions noted are these: Recombinant KvBeta, NADPH fluorescence decrease slope, 10 min; at 10 µM; stronger effect = lower value.
Assay [7] deals with Muscarinic acetylcholine receptor M4 (Homo sapiens) (UniProt P08173). The assay can be described thus: M4-linked GIRK flux change, two-sided – cell-based, HEK293 M4/GIRK, thallium flux, BTC-AM, M4 allosteric agonist project, primary screen (AID 625;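 active means fluorescence slope after compound addition differing from the mean of all tested samples at 99.7% confidence, mostly higher but some lower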;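 further: thallium influx through GIRK channels coupled to M4 in HEK293 cells with BTC-AM dye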). The conditions noted are these: at 10 µM, actives lie on both sides. In a few lines: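 Material: M4/GIRK1/GIRK2 stable HEK293 cell line. Medium: pH 7.3 thallium assay buffer. Dosing: single compound concentration, 10 µM final. Schedule: 1 h dye loading, 2 min kinetic read. Measured by: kinetic fluorescence with BTC-AM dye. Read-out: post-addition slope, 15–24 s, of baseline-normalized fluorescence. Benchmarks: carbachol and DMSO controls.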

Assay [8] in a line: inhibitors of larval lipid processing in zebrafish, primary screen, whole organism, PED6 fluorescence, gall bladder and intestine (AID 686;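 active means a full or partial loss of lipid-probe fluorescence in the fish gall bladder, intestine or both, judged by eye; inactive means no fluorescence loss, or compound toxic to the fish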;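 further: larvae 5 to 7 days old with five fish per well; signal comes from phospholipase A2 cleavage of quenched PED6 carried via bile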). Conditions: Zebrafish larvae PED6 lipid processing, fluorescence scoring; screened at 20 µM (by protocol). In a few lines: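 System: live zebrafish larvae aged 5-7 days, whole organism; measure: graded gall bladder and intestinal fluorescence inhibition per well; incubation: overnight exposure; reagent: ingested quenched lipid PED6 at 100 nM; signal: By-eye fluorescence microscopy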

A short description of assay [9]: loss of swimming-algae plug formation – whole organism, Chlamydomonas reinhardtii, WT vs cilia-less mutant, absorbance, 96-well, primary screen (AID 463189;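 active means inhibition at or above 50% relative to wild type and mutant plate controls; inactive means inhibition below 50%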;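 further: 0% = wild type cc124 cells in DMSO and 100% = ciliumless bld1 mutant cells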). The conditions noted are these: Chlamydomonas reinhardtii gravitaxis, OD600 absorbance, 2 days; at 10 µM; stronger effect = higher value.
Setting [10] is: measured here: cell density z-score.
Setting [11] is: measured here: nuclear c-Myc green intensity z-score.
Where [12] appears, read: measured here: nuclear pErk red intensity z-score, stronger effect = higher value.

Sequence of Dual specificity protein phosphatase 6 (Homo sapiens) (Q16828 whole entry, looked up): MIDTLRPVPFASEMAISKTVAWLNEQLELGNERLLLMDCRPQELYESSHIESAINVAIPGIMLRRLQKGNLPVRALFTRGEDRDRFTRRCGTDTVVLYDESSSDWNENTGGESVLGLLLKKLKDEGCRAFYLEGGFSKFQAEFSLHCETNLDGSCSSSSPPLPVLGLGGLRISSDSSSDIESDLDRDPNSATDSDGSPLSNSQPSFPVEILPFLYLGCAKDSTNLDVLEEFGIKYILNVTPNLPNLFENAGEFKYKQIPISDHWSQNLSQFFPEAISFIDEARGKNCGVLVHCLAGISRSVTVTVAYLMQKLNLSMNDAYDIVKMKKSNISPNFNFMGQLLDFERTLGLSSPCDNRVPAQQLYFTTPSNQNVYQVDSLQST
Sequence of Voltage-gated potassium channel subunit beta-2 (Rattus norvegicus) (P62483 whole entry, looked up): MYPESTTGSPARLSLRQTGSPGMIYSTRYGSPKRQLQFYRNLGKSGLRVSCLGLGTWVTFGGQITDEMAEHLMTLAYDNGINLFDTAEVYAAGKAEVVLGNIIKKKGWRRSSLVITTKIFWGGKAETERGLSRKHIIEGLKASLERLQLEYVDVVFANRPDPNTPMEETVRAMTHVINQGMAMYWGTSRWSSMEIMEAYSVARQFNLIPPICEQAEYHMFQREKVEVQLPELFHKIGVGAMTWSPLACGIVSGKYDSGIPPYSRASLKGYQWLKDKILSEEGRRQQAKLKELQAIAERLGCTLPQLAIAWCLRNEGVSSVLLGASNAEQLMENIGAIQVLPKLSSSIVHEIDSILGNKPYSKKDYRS
Sequence of Muscarinic acetylcholine receptor M4 (Homo sapiens) (P08173 whole entry, looked up): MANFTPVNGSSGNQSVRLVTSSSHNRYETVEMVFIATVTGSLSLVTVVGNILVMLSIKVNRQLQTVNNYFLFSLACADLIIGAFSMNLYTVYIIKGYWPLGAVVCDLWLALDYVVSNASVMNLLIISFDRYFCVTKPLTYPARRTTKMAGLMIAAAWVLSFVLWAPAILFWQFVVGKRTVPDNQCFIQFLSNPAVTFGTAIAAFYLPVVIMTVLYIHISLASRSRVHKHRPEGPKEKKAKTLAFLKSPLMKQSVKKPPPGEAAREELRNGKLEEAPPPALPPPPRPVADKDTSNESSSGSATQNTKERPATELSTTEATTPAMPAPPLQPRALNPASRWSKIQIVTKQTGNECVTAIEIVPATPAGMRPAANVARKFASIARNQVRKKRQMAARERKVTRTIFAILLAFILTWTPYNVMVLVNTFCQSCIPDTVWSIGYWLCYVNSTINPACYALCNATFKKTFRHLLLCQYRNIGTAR

For the molecule `Cc1nnc(SCC(=O)N2CCOCC2)c2ccccc12`, in assay [1], the cell count stood at 489. Moreover, the inhibition in [1] is 7.8% (inactive); in assay [2], -38.5% (inactive); in [4], 1.63% (inactive); in assay [9], -5.11% (inactive). For the same molecule, the nuclei count in assay [2] is 135%. The values for the z-score in assay [3] (setting [10]), in [3] (setting [11]) and in assay [3] (setting [12]) were 0.531, 1.47 and 0.934, respectively. The fluorescence slope in assay [5] is -0.534 (inactive); in [7], 0.00485 (inactive). For the same molecule, in assay [6], the NADPH fluorescence slope was -0.000118 (inactive). Moreover, the molecule was classed as inactive in assay [8].

On to `Cc1cc(N2C(=O)C(=O)/C(=C(/O)c3ccccc3)C2c2cccs2)no1` (centres undefined), for which, in assay [1], the cell count worked out at 668. The inhibition in assay [1] is 0.1% (inactive); in assay [2], -91.9% (inactive); in [4], 6.04% (inactive); in [9], 24.8% (inactive). Further, in assay [2], the nuclei count is 165%. The values for the z-score in assay [3] (setting [10]), in [3] (setting [11]) and in assay [3] (setting [12]) were 0.267, -0.396 and -0.163, respectively. For the same molecule, the fluorescence slope in [5] was -0.486 (inactive); in assay [7], 0.00578 (inactive). The NADPH fluorescence slope in [6] is -1.4e-05 (inactive). In [8], the call was inactive.

With `CC1(C(=O)CSc2nc3ccccc3[nH]2)CCC(=O)O1` (centres undefined), the cell count in assay [1] was determined as 631. Besides, the inhibition in [1] is -2% (inactive); in assay [2], -8.2% (inactive); in assay [4] it was -13.3% (inactive); in [9], 0.18% (inactive). Also, the nuclei count in assay [2] is 115%. For the same molecule, the z-score in assay [3] (setting [10]) was -2.03; in [3] (setting [11]), -0.005; in [3] (setting [12]), -0.394. Also, the fluorescence slope is -0.508 (inactive) in [5] and 0.0059 (inactive) in assay [7]. Moreover, the NADPH fluorescence slope in assay [6] was -1.8e-05 (inactive). Moreover, in [8], the molecule was called inactive.

Consider `O=C(Cc1ccccc1)Nc1cccc(-c2nnc(-c3ccco3)o2)c1`, for which the cell count in [1] was determined as 665. Also, the inhibition in assay [1] is -8.6% (inactive); in assay [2], 46.6% (inactive); in assay [4], -9.53% (inactive); in [9], -2.78% (inactive). The same molecule had a nuclei count in assay [2] of 188%. The figures for the z-score in [3] (setting [10]), in assay [3] (setting [11]) and in assay [3] (setting [12]) were 0.0893, 1.04 and 1.35, respectively. The results for the fluorescence slope in [5] and in assay [7] were -0.485 (inactive) and 0.00851 (inactive), respectively. For the same molecule, in assay [6], the NADPH fluorescence slope was -5.1e-05 (inactive). The molecule was called inactive in assay [8].

`CCN(CC)C(=O)CSc1nc2ccccc2c(=O)n1CC1CCCCC1`: the cell count in [1] was 355. Moreover, the inhibition is -2.2% (inactive) in assay [1], 4% (inactive) in assay [2], 1.42% (inactive) in [4] and 7.22% (inactive) in assay [9]. For the same molecule, in [2], the nuclei count turned out to be 108%. Besides, the z-score in assay [3] (setting [10]) was -1.94; in assay [3] (setting [11]), 0.923; in [3] (setting [12]) it was -0.374. Moreover, the figures for the fluorescence slope in assay [5] and in assay [7] were -0.484 (inactive) and 0.00498 (inactive), respectively. In addition, in assay [6], the NADPH fluorescence slope was 5.7e-06 (inactive). In addition, in assay [8], the molecule was classed as inactive.

Consider `CCc1nc(N2CCOCC2)c(C#N)c2c1CCCC2`, for which the cell count in assay [1] is 397. Also, the inhibition in [1] is -6.2% (inactive); in assay [2] it was -105% (inactive); in assay [4], 9.42% (inactive); in [9], 29.5% (inactive). In assay [2], this molecule gave a nuclei count of 121%. Moreover, the z-score in assay [3] (setting [10]) is 0.0216; in [3] (setting [11]), 0.691; in assay [3] (setting [12]), -0.389. Besides, the fluorescence slope is -0.482 (inactive) in assay [5] and 0.00431 (inactive) in assay [7]. The NADPH fluorescence slope in [6] is -6.5e-05 (inactive). In addition, the result in [8] was inactive.

Regarding `COc1ccc2c(c1OC)C(=O)N1c3ccccc3C(=O)N(c3ccccc3F)C21` (centres undefined), the cell count in assay [1] stood at 708. In addition, the inhibition in assay [1] was -7.9% (inactive); in [2], -37.7% (inactive); in assay [4], 5.35% (inactive); in [9], 3.94% (inactive). Moreover, the nuclei count in assay [2] was found to be 134%. In addition, the values for the z-score in assay [3] (setting [10]), in [3] (setting [11]) and in [3] (setting [12]) were 0.797, -1.74 and -0.312, respectively. Further, the figures for the fluorescence slope in assay [5] and in assay [7] were -0.444 (inactive) and 0.00636 (inactive), respectively. Moreover, the NADPH fluorescence slope in assay [6] is -5.7e-05 (inactive). In addition, in assay [8], the molecule was called inactive.

Regarding `C=C(C)CC1N(c2cccc(OC)c2)C(=O)[C@@H]2C(C(=O)O)[C@H]3C=C[C@@]12O3` (some centres undefined), the cell count in assay [1] amounted to 628. The inhibition in assay [1] was -15.4% (inactive); in [2], 51.9% (inactive); in assay [4], -7.28% (inactive); in assay [9], -0.618% (inactive). In addition, the nuclei count in assay [2] is 182%. In addition, the z-score in assay [3] (setting [10]) is -0.541; in assay [3] (setting [11]), 1.19; in assay [3] (setting [12]) it was 1.46. Also, the fluorescence slope in assay [5] is -0.49 (inactive); in [7] it was 0.00494 (inactive). Besides, the NADPH fluorescence slope in assay [6] is -7.9e-05 (inactive). For the same molecule, the call in assay [8] was inactive.

For `Cc1c(C)[n+](=O)c2c(n1[O-])CCC2`, the cell count in [1] is 529. The inhibition in [1] is -2% (inactive); in assay [2] it was -51.7% (inactive); in [4], 13.9% (inactive); in assay [9] it was 38.1% (inactive). Moreover, the nuclei count in assay [2] stood at 103%. The z-score is -0.661 in assay [3] (setting [10]), -0.154 in assay [3] (setting [11]) and 0.608 in assay [3] (setting [12]). In addition, the fluorescence slope in assay [5] was -0.343 (inactive); in assay [7] it was 0.00544 (inactive). Further, the NADPH fluorescence slope in [6] is -2.3e-05 (inactive). In addition, in [8], the outcome was inactive.

As to `CCn1c(SCC(=O)Nc2ccccc2C(=O)OC)nnc1-c1ccc(N)cc1`, the cell count in [1] amounted to 653. For the same molecule, the inhibition was 2.4% (inactive) in assay [1], 7.2% (inactive) in assay [2], 22.1% (inactive) in [4] and 19.8% (inactive) in assay [9]. The nuclei count in [2] is 176%. The z-score was 0.614 in assay [3] (setting [10]), 0.0177 in assay [3] (setting [11]) and -0.913 in assay [3] (setting [12]). In addition, the fluorescence slope in [5] was -0.46 (inactive); in assay [7] it was 0.00557 (inactive). Besides, the NADPH fluorescence slope in assay [6] was -4.1e-05 (inactive). Further, the molecule was called inactive in [8].

In the case of `O=C1C(=O)N(CCCn2ccnc2)C(c2ccccn2)/C1=C(/O)c1ccccc1` (centres undefined), the cell count in assay [1] stood at 436. Also, the inhibition in [1] was -12.2% (inactive); in assay [2] it was -259% (inactive); in [4] it was 9.37% (inactive); in assay [9], 0.678% (inactive). This molecule also returned a nuclei count in [2] of 147%. The z-score in assay [3] (setting [10]) is -0.279; in [3] (setting [11]), -1.33; in assay [3] (setting [12]), 0.494. Besides, the fluorescence slope in assay [5] was -0.469 (inactive); in assay [7], 0.00446 (inactive). Further, the NADPH fluorescence slope in [6] was -5.2e-05 (inactive). The outcome in assay [8] was inactive.

In the case of `CCOc1ccc(NC(=O)c2nn(C)cc2Br)cc1`, the cell count in [1] was 647. Also, the inhibition is 2.4% (inactive) in [1], -41% (inactive) in assay [2], -4.27% (inactive) in [4] and 4.55% (inactive) in [9]. The molecule also returned a nuclei count in assay [2] of 157%. The z-score in [3] (setting [10]) was 0.327; in assay [3] (setting [11]), 0.393; in assay [3] (setting [12]), -0.814. Besides, the fluorescence slope was -0.489 (inactive) in [5] and 0.00579 (inactive) in assay [7]. Moreover, the NADPH fluorescence slope in [6] is -6.1e-05 (inactive). Further, the molecule was called inactive in [8].

For `CN(C)c1ccc(NC(=O)c2sc(SCC(=O)Nc3nccs3)nc2N)cc1`, in [1], the cell count was found to be 700. Further, the inhibition in [1] is -11.3% (inactive); in [2], 0.8% (inactive); in [4], 1.98% (inactive); in [9] it was -7.49% (inactive). Also, the nuclei count in assay [2] is 179%. The values for the z-score in assay [3] (setting [10]), in assay [3] (setting [11]) and in [3] (setting [12]) were -1.08, 1.63 and 0.495, respectively. For the same molecule, the fluorescence slope is -0.491 (inactive) in [5] and 0.00686 (inactive) in [7]. Further, in assay [6], the NADPH fluorescence slope is -9e-05 (inactive). Moreover, in assay [8], the outcome was inactive.

The inhibition is the change of the read-out against control, counted positive when it falls.
